A short description of data set [1]: Selectivity ratio of CC50 for MDCK cells to IC50 for Influenza A virus A/WSN/33(H1N1) infected in MDCK cells. It is filed as toxicity, cell-based. The settings on record: dog, read-out: Ratio CC50/IC50. In short, it runs like this: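 Selectivity index calculated as CC50 (uninfected MDCK cells, CellTiter-Glo) divided by IC50 (inhibition of A/WSN/33 H1N1-induced CPE in MDCK cells).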

The test system of data set [2] is Influenza A virus. Nature of the data set: Antiviral activity against Influenza A virus (A/WSN/1933(H1N1)) infected in MDCK cells assessed as inhibition of virus-induced cytopathic effect at 100 uM measured after 40 hrs incubation by inverted microscpic imaging analysis. It is filed as functional. The procedure, abridged:
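MDCK cells infected with influenza A/WSN/33 (H1N1), with compounds at 100 μM. Viral CPE judged by direct microscopic observation. DMSO served as the negative control and oseltamivir phosphate as the positive control. Triplicate experiments, with standard deviations.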

A short description of data set [3]: Cytotoxicity against MDCK cells assessed as reduction in cell viability by CellTiter-Glo assay. The settings on record: dog. It is filed as cell-based, Canis lupus familiaris. The procedure, abridged:
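Viability of normal, uninfected MDCK cells measured by CellTiter-Glo. Medium containing 1% DMSO was the negative control. CC50 is the concentration that reduces viability by 50%.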

Data set [4] can be described thus: Selectivity index, ratio of CC50 for MDCK cells to IC50 for antiviral activity against Influenza A virus (A/Hong Kong/4801/2014 (H3N2)). It is filed as toxicity. Particulars: dog, read-out: Ratio CC50/IC50.
The subject of data set [5] is Influenza B virus. Nature of the data set: Antiviral activity against Influenza B virus (B/Sichuan/531/2018(Victoria)) infected in cells assessed as reduction in infected cells. It is filed as functional, organism-based.
For data set [6], the system named is Influenza A virus. Kind of data set: Antiviral activity against Influenza A virus (A/Hong Kong/4801/2014 (H3N2)) infected in cells assessed as reduction in infected cells. It is filed as functional, organism-based.
Data set [7] has as its system Influenza A virus. Kind of data set: Antiviral activity against Influenza A virus (A/WSN/1933(H1N1)) infected in MDCK cells assessed as s reduction in virus-induced cytopathic effect after 40 hrs incubation by CellTiter-Glo assay. It is filed as functional, organism-based. The procedure, abridged: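 CPE-based dose–response in MDCK cells infected with A/WSN/33 (H1N1), using the CellTiter-Glo viability read-out. Medium with 1% DMSO was the negative control and oseltamivir phosphate the positive control. IC50 is the concentration giving 50% inhibition of virus-induced CPE. Means of duplicate samples from three independent experiments.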

Data set [8] can be described thus: Selectivity index, ratio of CC50 for MDCK cells to IC50 for antiviral activity against Influenza A virus (B/Sichuan/531/2018(Victoria)). Particulars: dog, read-out: Ratio CC50/IC50. It is filed as toxicity.

Some results are limits rather than exact numbers.

Take `CC1(C)CC[C@]2(C(=O)NCCCCCc3cn(CC(CO)(Cn4cc(CCCCCNC(=O)[C@]56CCC(C)(C)C[C@H]5C5=CC[C@@H]7[C@@]8(C)CC[C@H](O)C(C)(C)[C@@H]8CC[C@@]7(C)[C@]5(C)CC6)nn4)Cn4cc(CCCCCNC(=O)[C@]56CCC(C)(C)C[C@H]5C5=CC[C@@H]7[C@@]8(C)CC[C@H](O)C(C)(C)[C@@H]8CC[C@@]7(C)[C@]5(C)CC6)nn4)nn3)CC[C@]3(C)C(=CC[C@@H]4[C@@]5(C)CC[C@H](O)C(C)(C)[C@@H]5CC[C@]43C)[C@@H]2C1`: the values for the selectivity ratio in data set [1] and in data set [4] were more than 175 and more than 83.3, respectively. The inhibition at 100 µM in data set [2] is more than 80%. Moreover, in data set [3], the CC50 is more than 100 µM. Moreover, the IC50 is more than 100 µM in data set [5], 1.2 µM in data set [6] and 0.57 µM in data set [7].
For the molecule `CC1(C)CC[C@]2(C(=O)NCCCCc3cn(CC(CO)(Cn4cc(CCCCNC(=O)[C@]56CCC(C)(C)C[C@H]5C5=CC[C@@H]7[C@@]8(C)CC[C@H](O)C(C)(C)[C@@H]8CC[C@@]7(C)[C@]5(C)CC6)nn4)Cn4cc(CCCCNC(=O)[C@]56CCC(C)(C)C[C@H]5C5=CC[C@@H]7[C@@]8(C)CC[C@H](O)C(C)(C)[C@@H]8CC[C@@]7(C)[C@]5(C)CC6)nn4)nn3)CC[C@]3(C)C(=CC[C@@H]4[C@@]5(C)CC[C@H](O)C(C)(C)[C@@H]5CC[C@]43C)[C@@H]2C1`, in data set [1], the selectivity ratio was more than 3.99. For the same molecule, the inhibition at 100 µM in data set [2] is more than 80%. In addition, the CC50 in data set [3] was more than 100 µM. For the same molecule, the IC50 in data set [7] was 25.1 µM.
On to `CC1(C)CC[C@]2(C(=O)NCc3cn(Cc4cc(Cn5cc(CNC(=O)[C@]67CCC(C)(C)C[C@H]6C6=CC[C@@H]8[C@@]9(C)CC[C@H](O)C(C)(C)[C@@H]9CC[C@@]8(C)[C@]6(C)CC7)nn5)cc(Cn5cc(CNC(=O)[C@]67CCC(C)(C)C[C@H]6C6=CC[C@@H]8[C@@]9(C)CC[C@H](O)C(C)(C)[C@@H]9CC[C@@]8(C)[C@]6(C)CC7)nn5)c4)nn3)CC[C@]3(C)C(=CC[C@@H]4[C@@]5(C)CC[C@H](O)C(C)(C)[C@@H]5CC[C@]43C)[C@@H]2C1`, for which the selectivity ratio in data set [1] is more than 14.6. In data set [2], the inhibition at 100 µM is more than 80%. Besides, the CC50 in data set [3] was more than 100 µM. In data set [7], the IC50 is 6.86 µM.
The corresponding values for `CC1(C)CC[C@]2(C(=O)NCCc3cn(CC(CO)(Cn4cc(CCNC(=O)[C@]56CCC(C)(C)C[C@H]5C5=CC[C@@H]7[C@@]8(C)CC[C@H](O)C(C)(C)[C@@H]8CC[C@@]7(C)[C@]5(C)CC6)nn4)Cn4cc(CCNC(=O)[C@]56CCC(C)(C)C[C@H]5C5=CC[C@@H]7[C@@]8(C)CC[C@H](O)C(C)(C)[C@@H]8CC[C@@]7(C)[C@]5(C)CC6)nn4)nn3)CC[C@]3(C)C(=CC[C@@H]4[C@@]5(C)CC[C@H](O)C(C)(C)[C@@H]5CC[C@]43C)[C@@H]2C1` are more than 34.8, more than 80%, more than 100 µM and 2.87 µM.
Turning to `CC1(C)CC[C@]2(C(=O)NCCOCCOCCOCCn3cc(OCc4cc(COc5cn(CCOCCOCCOCCNC(=O)[C@]67CCC(C)(C)C[C@H]6C6=CC[C@@H]8[C@@]9(C)CC[C@H](O)C(C)(C)[C@@H]9CC[C@@]8(C)[C@]6(C)CC7)nn5)cc(COc5cn(CCOCCOCCOCCNC(=O)[C@]67CCC(C)(C)C[C@H]6C6=CC[C@@H]8[C@@]9(C)CC[C@H](O)C(C)(C)[C@@H]9CC[C@@]8(C)[C@]6(C)CC7)nn5)c4)nn3)CC[C@]3(C)C(=CC[C@@H]4[C@@]5(C)CC[C@H](O)C(C)(C)[C@@H]5CC[C@]43C)[C@@H]2C1`, the selectivity ratio in data set [1] was more than 10.2. Moreover, in data set [2], the inhibition at 100 µM is more than 80%. In addition, the CC50 in data set [3] is more than 100 µM. Moreover, the IC50 in data set [7] amounted to 9.84 µM.
As to `CCOC(=O)C1=C[C@@H](OC(CC)CC)[C@H](NC(C)=O)[C@@H](N)C1` [OSELTAMIVIR PHOSPHATE], the selectivity ratio in data set [1] was more than 55. Besides, the inhibition at 100 µM in data set [2] was more than 80%. In addition, the CC50 in data set [3] is more than 100 µM. Also, the IC50 in data set [5] is more than 100 µM; in data set [6] it was more than 100 µM; in data set [7] it was 1.82 µM.
As to `CC1(C)CC[C@]2(C(=O)NCCCCCc3cn(Cc4cc(Cn5cc(CCCCCNC(=O)[C@]67CCC(C)(C)C[C@H]6C6=CC[C@@H]8[C@@]9(C)CC[C@H](O)C(C)(C)[C@@H]9CC[C@@]8(C)[C@]6(C)CC7)nn5)cc(Cn5cc(CCCCCNC(=O)[C@]67CCC(C)(C)C[C@H]6C6=CC[C@@H]8[C@@]9(C)CC[C@H](O)C(C)(C)[C@@H]9CC[C@@]8(C)[C@]6(C)CC7)nn5)c4)nn3)CC[C@]3(C)C(=CC[C@@H]4[C@@]5(C)CC[C@H](O)C(C)(C)[C@@H]5CC[C@]43C)[C@@H]2C1`, in data set [2], the inhibition at 100 µM was more than 80%. Moreover, in data set [3], the CC50 was more than 100 µM.
Consider `CC1(C)CC[C@]2(C(=O)NCCCc3cn(Cc4cc(Cn5cc(CCCNC(=O)[C@]67CCC(C)(C)C[C@H]6C6=CC[C@@H]8[C@@]9(C)CC[C@H](O)C(C)(C)[C@@H]9CC[C@@]8(C)[C@]6(C)CC7)nn5)cc(Cn5cc(CCCNC(=O)[C@]67CCC(C)(C)C[C@H]6C6=CC[C@@H]8[C@@]9(C)CC[C@H](O)C(C)(C)[C@@H]9CC[C@@]8(C)[C@]6(C)CC7)nn5)c4)nn3)CC[C@]3(C)C(=CC[C@@H]4[C@@]5(C)CC[C@H](O)C(C)(C)[C@@H]5CC[C@]43C)[C@@H]2C1`, for which the selectivity ratio in data set [1] is more than 263; in data set [8] it was more than 3.53; in data set [4], more than 37.5. Also, in data set [2], the inhibition at 100 µM was more than 80%. Also, in data set [3], the CC50 is more than 100 µM. Further, the concentration for half-maximal inhibition (IC50) in data set [5] stood at 28.4 µM; in data set [6], 2.67 µM; in data set [7], 0.38 µM.
Take `CC1(C)CC[C@]2(C(=O)NCCOCCn3cc(OCc4cc(COc5cn(CCOCCNC(=O)[C@]67CCC(C)(C)C[C@H]6C6=CC[C@@H]8[C@@]9(C)CC[C@H](O)C(C)(C)[C@@H]9CC[C@@]8(C)[C@]6(C)CC7)nn5)cc(COc5cn(CCOCCNC(=O)[C@]67CCC(C)(C)C[C@H]6C6=CC[C@@H]8[C@@]9(C)CC[C@H](O)C(C)(C)[C@@H]9CC[C@@]8(C)[C@]6(C)CC7)nn5)c4)nn3)CC[C@]3(C)C(=CC[C@@H]4[C@@]5(C)CC[C@H](O)C(C)(C)[C@@H]5CC[C@]43C)[C@@H]2C1`: the selectivity ratio in data set [1] was more than 5.98. The inhibition at 100 µM in data set [2] was more than 80%. The CC50 in data set [3] is more than 100 µM. Also, the IC50 in data set [7] stood at 16.7 µM.
As for `CC1(C)CC[C@]2(C(=O)NCc3cn(CC(CO)(Cn4cc(CNC(=O)[C@]56CCC(C)(C)C[C@H]5C5=CC[C@@H]7[C@@]8(C)CC[C@H](O)C(C)(C)[C@@H]8CC[C@@]7(C)[C@]5(C)CC6)nn4)Cn4cc(CNC(=O)[C@]56CCC(C)(C)C[C@H]5C5=CC[C@@H]7[C@@]8(C)CC[C@H](O)C(C)(C)[C@@H]8CC[C@@]7(C)[C@]5(C)CC6)nn4)nn3)CC[C@]3(C)C(=CC[C@@H]4[C@@]5(C)CC[C@H](O)C(C)(C)[C@@H]5CC[C@]43C)[C@@H]2C1`, in data set [1], the selectivity ratio was more than 21.3. Also, the inhibition at 100 µM in data set [2] is more than 80%. The half-maximal cytotoxic concentration (CC50) in data set [3] was more than 100 µM. Besides, the IC50 in data set [7] stood at 4.69 µM.
On to `CC1(C)CC[C@]2(C(=O)O)CC[C@]3(C)C(=CC[C@@H]4[C@@]5(C)CC[C@H](O)C(C)(C)[C@@H]5CC[C@]43C)[C@@H]2C1` [OLEANOLIC_ACID], for which the selectivity ratio in data set [1] is more than 1.38. Moreover, the inhibition at 100 µM in data set [2] is more than 80%. In addition, the CC50 in data set [3] is more than 100 µM. In data set [7], the IC50 stood at 72.3 µM.
Take `CC1(C)CC[C@]2(C(=O)NCCc3cn(Cc4cc(Cn5cc(CCNC(=O)[C@]67CCC(C)(C)C[C@H]6C6=CC[C@@H]8[C@@]9(C)CC[C@H](O)C(C)(C)[C@@H]9CC[C@@]8(C)[C@]6(C)CC7)nn5)cc(Cn5cc(CCNC(=O)[C@]67CCC(C)(C)C[C@H]6C6=CC[C@@H]8[C@@]9(C)CC[C@H](O)C(C)(C)[C@@H]9CC[C@@]8(C)[C@]6(C)CC7)nn5)c4)nn3)CC[C@]3(C)C(=CC[C@@H]4[C@@]5(C)CC[C@H](O)C(C)(C)[C@@H]5CC[C@]43C)[C@@H]2C1`: in data set [1], the selectivity ratio was more than 3.17. In data set [2], the inhibition at 100 µM is more than 80%. For the same molecule, the CC50 in data set [3] was more than 100 µM. In addition, in data set [7], the IC50 was determined as 31.6 µM.

(Values after ChEMBL document CHEMBL4842395, “Design and Synthesis of Oleanolic Acid Trimers to Enhance Inhibition of Influenza Virus Entry” (ACS Med Chem Lett, 2021).)
